pIC50: −log10 of the molar value. Calls of active or inactive are those of the source. No cut-off for these calls is given here.

The text below walks through data of ChEMBL document CHEMBL3425481, “Design, synthesis and anticancer activity of matrine-1H-1,2,3-triazole-chalcone conjugates” (Bioorg Med Chem Lett, 2015).

Test [1] in a line: Antiproliferative activity against human Bel7402 cells assessed as inhibition of cell proliferation incubated for 48 hrs by CCK8 assay. It is filed as functional, cell-based. Conditions: Bel-7402, 48 h. The method, boiled down:
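Human A549 lung, Hela cervical, Bel-7402 hepatocellular and MCF-7 breast cancer cells, plus mouse embryo fibroblast NIH3T3, tested for anti-proliferative activity by CCK-8 assay. For the matrine combination tests, the chalcone and matrine were used at a 1:1 molar ratio; values given as IC50.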

Test [2] relates to A549. The test is described as follows: Potency index, ratio of IC50 for 5-fluorouracil to IC50 for compound against human A549 cells incubated for 48 hrs by CCK8 assay. The test is classed as functional.
The test system of test [3] is A549. As to the kind of experiment: Induction of apoptosis in human A549 cells assessed as late apoptosis cells level at 2 times antiproliferative IC50 incubated for 24 hrs by Annexin V-FITC/propidium iodide double staining based flow cytometry (reference value: 0.127%). It is filed as functional.
In test [4] the test system is A549. The test is described as follows: Induction of apoptosis in human A549 cells assessed as necrosis cells level at 2 times antiproliferative IC50 incubated for 24 hrs by Annexin V-FITC/propidium iodide double staining based flow cytometry (reference value: 0.042%). It is filed as functional. In general terms: Flow cytometry measures light scatter and fluorescence of single cells or particles in a stream.

Test [5] concerns A549. As to the kind of experiment: Antitumor activity against human A549 cells xenografted in Balb/ca-nu mouse assessed as tumor growth inhibition at 2.5 mg/kg, iv dosed every 3 days for total of 7 dosing rounds measured on day 10 after treatment. The test is classed as functional. Conditions: read-out: TGI. The method in brief: (§1)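 A549 xenograft in mice, dosed by tail vein injection every 3 days; vehicle saline plus 0.2% Tween 80. n = 8 per treatment group, 6 in the vehicle group. Mean ± SE.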

Test [6] deals with A549. As to the kind of experiment: Antitumor activity against human A549 cells xenografted in Balb/ca-nu mouse assessed as tumor growth inhibition at 2.5 mg/kg, iv dosed every 3 days for total of 7 dosing rounds measured on day 12 after treatment. It is filed as functional. Particulars: read-out: TGI. The method in brief:
as §1
In general terms: A xenograft is tissue or cells of one species grown in another, often human tumour cells in immunodeficient mice.

Test [7] concerns A549. The test is described as follows: Antitumor activity against human A549 cells xenografted in Balb/ca-nu mouse assessed as tumor growth inhibition at 5 mg/kg, iv dosed every 3 days for total of 7 dosing rounds measured on day 18 after treatment. The test is classed as functional. Particulars: read-out: TGI. The method in brief: as §1
Test [8] concerns A549. The test is described as follows: Antitumor activity against human A549 cells xenografted in Balb/ca-nu mouse assessed as tumor growth inhibition at 10 mg/kg, iv dosed every 3 days for total of 7 dosing rounds measured on day 20 after treatment. It is filed as functional. Particulars: read-out: TGI. The method, boiled down: as §1
The subject of test [9] is A549. As to the kind of experiment: Antitumor activity against human A549 cells xenografted in Balb/ca-nu mouse assessed as tumor growth inhibition at 10 mg/kg, iv dosed every 3 days for total of 7 dosing rounds measured on day 8 after treatment. The test is classed as functional, organism-based. On the set-up: dose 10 mg/kg. The method, boiled down: as §1

For `O=C(/C=C/c1cccc(Cl)c1)c1ccc(OCc2cn([C@H]3CC(=O)N4C[C@@H]5CCCN6CCC[C@@H]([C@H]56)[C@H]4C3)nn2)cc1O`, the pIC50 in test [1] is 5.25. For the same compound, the “Ratio IC50” value with A549 [2] was found to be 8. The results for the Activity with A549 [3] and with A549 [4] were 33.1% and 2.57%, respectively. For the same compound, the results for the inhibition in vivo at 2.5 mg/kg with A549 [5] and in the test with A549 [6] were 5.4% and 12.2%, respectively. Moreover, the inhibition in vivo at 5 mg/kg in the test on A549 [7] amounted to 60.5%. Further, the inhibition in vivo at 10 mg/kg in the test on A549 [8] turned out to be 89.6%. The TGI entry in the test on A549 [9] was “Active”.

The pIC50 is the negative decadic logarithm of the IC50, by convention in mol/L.
